Measured values from ChEMBL document CHEMBL1127414 (J Med Chem, 1994).
Values after ≈ are worked out from the molar mass of the structure shown.

Key:
HepG2 [1] = assay: Concentration required to inhibit cholesterol synthesis in Hep G2 cells relative to control (IC50 of L-694,599); format: functional, Homo sapiens
Method in brief: (§1)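 Hep G2 cells held 2 days in lipoprotein-depleted FBS to stimulate sterol synthesis, then given inhibitor in serum-free medium for 2 h. 15 μCi [5-3H]mevalonate (0.2 mCi/mmol) added for 1 h. Cells washed and saponified, and radioactivity counted by scintillation.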

Mus musculus [2] = assay: (§2) Tested for its ability to inhibit the incorporation of [5-3H]-mevalonolactone into cholesterol by in vivo mouse assay by peroral administration at a dose of 40 mg/kg; format: ADME, organism-based; parameters: dose 40 mg/kg, route oral; conditions: po
Method in brief: (§3)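 Female Swiss Webster mice (~25 g), six per group, dosed po by gavage with inhibitor suspended in 5% emulphor. 30 min later, 0.5 μCi/mouse [5-3H]mevalonolactone in saline given sc. Livers removed 30 min after that and saponified in KOH/EtOH overnight at 55 °C, then petroleum-ether extracted. Nonsaponifiable dpm counted. Compounds first tested at a single dose (typically 12 or 24 mg/kg).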

[3] = target: T1, Squalene synthase (Rattus norvegicus) (UniProt Q02769); assay: concentration required to inhibit rat liver squalene synthase enzyme relative to control (L-694,599)
T1 sequence (whole entry): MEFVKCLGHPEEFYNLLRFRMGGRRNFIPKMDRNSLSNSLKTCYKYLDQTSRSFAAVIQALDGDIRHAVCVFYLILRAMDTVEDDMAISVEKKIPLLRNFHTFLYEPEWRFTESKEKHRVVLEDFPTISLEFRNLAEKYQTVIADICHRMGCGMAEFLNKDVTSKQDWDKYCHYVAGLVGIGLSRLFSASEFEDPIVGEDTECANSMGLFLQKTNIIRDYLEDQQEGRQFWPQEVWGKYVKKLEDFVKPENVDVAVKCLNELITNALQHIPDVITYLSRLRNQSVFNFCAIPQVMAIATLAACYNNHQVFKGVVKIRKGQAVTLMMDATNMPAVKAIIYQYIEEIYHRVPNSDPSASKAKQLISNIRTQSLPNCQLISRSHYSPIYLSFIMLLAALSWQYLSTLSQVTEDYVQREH
Method in brief: (§4)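 Enzyme from rat liver. […] Inhibitors added in DMSO (0.3% final) as 3-fold serial dilutions, usually up to 30 ng/mL (about 40 nM). IC50 read from % inhibition vs log concentration.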

HepG2 [4] = assay: Concentration required to inhibit cholesterol synthesis in Hep G2 cells; format: functional, cell-based; conditions: Homo sapiens; method in brief: as §1
Squalene synthase [5] = target: T2, Squalene synthase (Rattus norvegicus, UniProt Q02769); assay: Tested for inhibition against squalene synthase enzyme in rat liver
T2 sequence (Q02769 whole entry): T1 sequence (whole entry)

Cryptococcus neoformans [6] = assay: Concentration required to inhibit growth of MY 1051 strain of Cryptococcus neoformans; format: functional
Method in brief: (§5)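 Broth microdilution against a panel of clinically relevant fungal strains. Read-out was the minimum fungicidal concentration in μg/mL.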

Candida albicans [7] = assay: Concentration required to inhibit growth of MY 1750 strain of Candida albicans; format: functional; method in brief: as §5
Candida albicans [8] = assay: Concentration required to inhibit growth of MY 1055 strain of Candida albicans; format: functional; method in brief: as §5
Candida tropicalis = assay: Concentration required to inhibit growth of MY 1012 strain of Candida tropicalis; format: functional; method in brief: as §5
Candida parapsilosis = assay: Concentration required to inhibit growth of MY 1010 strain of Candida parapsilosis; format: functional; conditions: Lodderomyces parapsilosis; method in brief: as §5
Cryptococcus neoformans [9] = assay: Concentration required to inhibit growth of MY 2061 strain of Cryptococcus neoformans; format: functional; method in brief: as §5
[10] = target: T1, Squalene synthase (Rattus norvegicus); assay: Concentration required to inhibit rat liver squalene synthase enzyme relative to control (L-694,599); method in brief: as §4
Mus musculus [11] = assay: as §2; format: functional; conditions: route oral; method in brief: as §3
Aspergillus fumigatus = assay: Concentration required to inhibit growth of MF 4839 strain of Aspergillus fumigatus; format: functional; method in brief: as §5
Trichophyton benhamiae = assay: Concentration required to inhibit growth of MF 4864 strain of Trichophyton mentagrophytes; format: functional, Arthroderma benhamiae; method in brief: as §5
[12] = system: squalene synthase (Saccharomyces cerevisiae); assay: Compound required to inhibit 50% activity of yeast squalene synthase enzyme relative to control (L-694,599)
Squalene synthase [13] = target: T2, Squalene synthase; assay: Concentration required for inhibition of rat liver squalene synthase enzyme at 161 nM; Not active
HepG2 [14] = assay: Concentration of compound required to inhibit cholesterol synthesis in Hep G2 cells relative to control (IC50 of L-694,599); format: functional, Homo sapiens; method in brief: as §1
Squalene synthase [15] = target: T2, Squalene synthase; assay: Concentration required for inhibition of rat liver squalene synthase enzyme at 161 nM; NA = not active
Mus musculus [16] = assay: Tested for its ability to inhibit the incorporation of [5-3H]-mevalonolactone into cholesterol by in vivo mouse assay by peroral administration at a dose of 6 mg/kg; format: functional; conditions: route oral; method in brief: as §3
[17] = target: T3, Squalene synthase (Mus musculus) (UniProt P53798); assay: Tested for the effective dose required for the incorporation of [5-3H]-mevalonolactone into cholesterol by in vivo mouse assay by peroral administration; format: functional, organism-based; method in brief: as §3
T3 sequence (whole entry): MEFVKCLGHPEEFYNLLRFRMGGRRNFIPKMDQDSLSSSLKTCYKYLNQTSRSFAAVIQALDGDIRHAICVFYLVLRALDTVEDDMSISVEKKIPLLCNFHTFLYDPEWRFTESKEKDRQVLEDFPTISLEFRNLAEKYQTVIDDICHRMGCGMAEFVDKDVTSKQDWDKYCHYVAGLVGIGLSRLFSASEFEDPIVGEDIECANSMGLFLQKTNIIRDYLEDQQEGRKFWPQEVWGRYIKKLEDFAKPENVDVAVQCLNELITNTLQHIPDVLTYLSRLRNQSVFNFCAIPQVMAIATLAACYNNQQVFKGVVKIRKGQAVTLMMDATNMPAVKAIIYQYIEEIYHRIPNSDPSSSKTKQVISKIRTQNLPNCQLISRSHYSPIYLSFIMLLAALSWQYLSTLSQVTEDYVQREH

Mus musculus [18] = assay: Ability to inhibit the incorporation of [5-3H]-mevalonolactone into cholesterol by in vivo mouse assay by peroral administration at a dose of 24 mg/kg; format: functional; conditions: route oral; method in brief: as §3
[19] = system: squalene synthase (Saccharomyces cerevisiae); assay: compound required to inhibit 50% activity of yeast squalene synthase enzyme relative to control (L-694,599).

SMILES | Relative activity (HepG2 [1]) | Relative activity [3] | IC50 (HepG2 [4]) [nM] | IC50 (Squalene synthase [5]) [nM] | MFC (Cryptococcus neoformans [6]) [µg/mL] | MFC (Candida albicans [7]) [µg/mL] | MFC (Candida albicans [8]) [µg/mL] | MFC (Candida tropicalis) [µg/mL] | MFC (Candida parapsilosis) [µg/mL] | MFC (Cryptococcus neoformans [9]) [µg/mL] | MFC (Aspergillus fumigatus) [µg/mL] | MFC (Trichophyton benhamiae) [µg/mL] | other results
C=C(CCC12OC(C(=O)O)C(O)(C(=O)O)C(C(=O)O)(O1)[C@H](OC(=O)OCCCCCCCCCCCC)[C@H]2O)[C@@H](OC(C)=O)[C@H](C)Cc1ccccc1 (some centres not stated) | 4.36 | 0.47 | 1900 | 0.19 |  |  |  |  |  |  |  |  | inhibition at 40 mg/kg (Mus musculus [2]): 5%
C=C(CCC12OC(C(=O)O)C(O)(C(=O)O)C(C(=O)O)(O1)[C@H](OC(=O)CCCCCCCCCCC)[C@H]2O)[C@@H](OC(C)=O)[C@H](C)Cc1ccccc1 (some centres not stated) | 3.24 |  | 1700 | 0.8 | 2 (≈ 2.77 µM) | 8 (≈ 11.1 µM) | 4 (≈ 5.55 µM) | 8 (≈ 11.1 µM) | 8 (≈ 11.1 µM) | 0.12 (≈ 0.166 µM) | 8 (≈ 11.1 µM) | 4 (≈ 5.55 µM) | Relative activity [10]: 0.29; inhibition in vivo at 40 mg/kg (Mus musculus [11]): 20%; Relative activity [12]: 3.13
C=C(CCC12OC(C(=O)O)C(OCCC)(C(=O)O)C(C(=O)O)(O1)[C@H](O)[C@H]2O)[C@@H](OC(C)=O)[C@H](C)Cc1ccccc1 (some centres not stated) |  |  |  |  |  |  |  |  |  |  |  |  | IC50 (Squalene synthase [13]): Not Active
C=C(CCC12OC(C(=O)O)C(O)(C(=O)O)C(C(=O)O)(O1)[C@H](OC(=O)CCCCCCC)[C@H]2O)[C@@H](OC(C)=O)[C@H](C)Cc1ccccc1 (some centres not stated) |  |  | 9600 | 0.66 |  |  |  |  |  |  |  |  | Relative activity (HepG2 [14]): 0.57; Relative activity [10]: 0.17
C=C(CCC12OC(C(=O)O)C(OCCCCCCCCCCCCCC)(C(=O)O)C(C(=O)O)(O1)[C@H](OCCCCCCCCCCCCCC)[C@H]2O)[C@@H](OC(C)=O)[C@H](C)Cc1ccccc1 (some centres not stated) |  |  |  |  |  |  |  |  |  |  |  |  | IC50 (Squalene synthase [15]): Not Active
C=C(CCC12OC(C(=O)O)C(O)(C(=O)O)C(C(=O)O)(O1)[C@H](O/C(S)=N/C(C)C)[C@H]2O)[C@@H](OC(C)=O)[C@H](C)Cc1ccccc1 (some centres not stated) |  | 0.01 |  |  |  |  |  |  |  |  |  |  | inhibition in vivo at 6 mg/kg (Mus musculus [16]): 9%; ED50 [17]: > 6 mg/kg
C=C(CCC12OC(C(=O)O)C(O)(C(=O)O)C(C(=O)O)(O1)[C@H](OC(=O)OCCCCCCCCCC)[C@H]2O)[C@@H](OC(C)=O)[C@H](C)Cc1ccccc1 (some centres not stated) |  |  | 2400 |  | 8 (≈ 11.1 µM) | 16 (≈ 22.1 µM) | 8 (≈ 11.1 µM) | 2 (≈ 2.77 µM) | 2 (≈ 2.77 µM) | 0.25 (≈ 0.346 µM) | 2 (≈ 2.77 µM) | < 0.06 | inhibition in vivo at 24 mg/kg (Mus musculus [18]): 28%
C=C(CCC12OC(C(=O)O)C(O)(C(=O)O)C(C(=O)O)(O1)[C@H](OCCCCCCCCCCCC)[C@H]2O)[C@@H](OC(C)=O)[C@H](C)Cc1ccccc1 (some centres not stated) | 5.62 | 2.5 | 1600 | 0.12 | 0.5 (≈ 0.707 µM) | 32 (≈ 45.3 µM) | 4 (≈ 5.66 µM) | 64 (≈ 90.5 µM) | 8 (≈ 11.3 µM) | 0.12 (≈ 0.17 µM) | 0.5 (≈ 0.707 µM) | 1 (≈ 1.41 µM) | inhibition in vivo at 40 mg/kg (Mus musculus [11]): 26%; Relative activity [19]: 9.26
